The nature of data set [1]: Stability of the compound in mouse plasma at 37 degC up to 4 hrs. In kind it is ADME, cell-free. The procedure, abridged:
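The radiotracer (3.7 MBq in 100 μL water) was added to 1 mL of freshly prepared murine plasma and incubated at 37 °C for 4 h. Radiochemical purity was assayed by HPLC at 1, 2 and 4 h.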

The next data set has as its system Cortex. The data set can be described thus: Biodistribution in Sprague-Dawley rat cortex at 23 MBq, iv after 60 mins by microPET imaging/CT study in presence of haloperidol. In kind it is ADME, organism-based. Conditions: in vivo, 1 h; call rule not given here. The procedure, abridged:
(§1)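 Sprague-Dawley rats under isoflurane (1.5–2.5%) in oxygen received 23 MBq radiotracer (0.2 mL saline) via tail vein. Blocking animals were pre-injected with haloperidol (0.2 mL, 1 mg/kg) 5 min before the tracer. MicroPET emission was acquired for 30 min starting 60 min post-injection, followed by a 5 min CT scan; images were summed over 60–90 min.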

Data set [2] can be described thus: Drug uptake in Sprague-Dawley rat white matter at 12.2 MBq, iv after 60 mins by autoradiography. The settings on record: in vivo, 1 h. It counts as ADME, organism-based. The procedure, abridged: (§2)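 [¹⁸F]-labelled tracer (0.2 mL, 12.2 MBq) given intravenously to conscious Sprague-Dawley rats (n = 3). Each rat was killed by cervical dislocation 60 min after injection. The brain was removed and frozen in liquid nitrogen, and 20 μm coronal sections were cut on a cryostat for ex vivo autoradiography of regional radioactivity.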

A short description of data set [3]: Metabolic stability in ICR mouse liver at 18.5 MBq, iv after 30 mins by HPLC analysis. It counts as ADME, organism-based. The settings on record: read-out: Stability. The procedure, abridged: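 Male ICR mice given radiotracer iv (18.5 MBq, 0.2 mL), killed at 30 min. Brain and liver were homogenized in ice-cold PBS (0.01 M, pH 7.4) and extracted with ice-cold MeCN. Supernatants were filtered, concentrated and analysed by radio-HPLC on a C18 column, acetonitrile/water with 0.1% TFA (45:55), 1 mL/min.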

The test system of a further data set is Thalamus. The experiment in a line: Biodistribution in Sprague-Dawley rat thalamus at 23 MBq, iv after 60 mins by microPET imaging/CT study. It counts as ADME, organism-based. The settings on record: in vivo, 1 h. The procedure, abridged:
as §1

A further data set deals with Cerebellum. The experiment in a line: Biodistribution in Sprague-Dawley rat cerebellum at 23 MBq, iv after 60 mins by microPET imaging/CT study in presence of haloperidol. In kind it is ADME, organism-based. The settings on record: in vivo, 1 h. The procedure, abridged:
as §1

The test system of another data set is Rattus norvegicus. The data set can be described thus: Biodistribution in Sprague-Dawley rat olfactory bulb at 23 MBq, iv after 60 mins by microPET imaging/CT study in presence of haloperidol. It counts as ADME, organism-based. Conditions: in vivo, 1 h. The procedure, abridged:
as §1

The next data set relates to Brain. The data set can be described thus: Biodistribution in ICR mouse brain assessed as reduction in radiotracer uptake at 370 kBq, iv after 60 minutes by gamma-counting analysis in presence of (S)-(-)raclopride. In kind it is ADME, organism-based. The settings on record: in vivo, 1 h. The procedure, abridged: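 Male ICR mice got saline or a blocker (haloperidol, (S)-(−)-raclopride, fluvoxamine or tamoxifen; 0.1 mL, 2.2 μmol/kg) via tail vein 5 min before 370 kBq tracer iv. Brain was γ-counted at 60 min and compared with saline controls by two-tailed Student's t test, p ≤ 0.05.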

Data set [4] is described as follows: Drug uptake in Sprague-Dawley rat vermian lobule at 12.2 MBq, iv after 60 mins by autoradiography. It counts as ADME, organism-based. The settings on record: in vivo, 1 h. The procedure, abridged:
as §2

Consider one compound from ChEMBL document CHEMBL2346503, “Synthesis and evaluation of novel (18)F-labeled spirocyclic piperidine derivatives as σ1 receptor ligands for positron emission tomography imaging” (J Med Chem, 2013).

For `[18F]CCOc1ccc(CN2CCC3(CC2)OCc2ccccc23)cc1`, in data set [1], the Stability entry is “Stable”. Further, the Drug uptake entry (in the data set with Cortex; in data set [2]; with Thalamus; in the data set with Cerebellum; with Rattus norvegicus; in the data set on Brain) was “Active” in each case. Moreover, in data set [4], the Drug uptake entry is given as “Active”. Besides, in data set [3], the remaining at 0.5 h turned out to be 40.3%.
